Assay results published in ChEMBL document CHEMBL4138118, “Novel thioglycosyl analogs of glycosyltransferase substrates as antiviral compounds against classical swine fever virus and hepatitis C virus” (Eur J Med Chem, 2017).
Activity calls are given as the source filed them. The rule behind the calls is not given here.

How the values were obtained:
[1] = Cytotoxicity against human Huh7.5 cells assessed as reduction in cell viability after 72 hrs by MTT method; assay type: cell-based
[2] = Selectivity index, ratio of CC50 for SK6 cells to IC50 for CSFV; assay type: toxicity; conditions: pig, read-out: Ratio CC50/IC50
Summary of the method: (§1)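 Selectivity index is CC50/IC50, taken from the cell viability assay (SK6 by MTS, Huh-7.5 by MTT) and the matching pseudo-plaque reduction assay.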

[3] = Effect on actin levels in SK6 cells at 2.5 to 10 uM under non-reducing condition after 48 hrs by Western blot method; assay type: ADME, cell-based, Sus scrofa; conditions: pig
Hepatitis C virus [4] = assay: (§2) Antiviral activity against HCV genotype 2a JFH1 infected in human Huh7-J20 cells assessed as inhibition of viral entry at 1.56 to 75 uM pretreated for 1 hr with cells followed by viral infection for 3 hrs and subsequent compound washout measured after 72 hrs by SEAP reporter assay; assay type: functional, organism-based; conditions: Hepacivirus hominis, JFH-1
Summary of the method: (§3)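 Huh7-J20 SEAP reporter cells, infected with JFH-1 HCVcc, read-out SEAP chemiluminescence in supernatant after 72 h. Model 1: 1 h compound pretreatment, 3 h infection with compound, then compound-free medium. Model 2: same, with compound kept for the full 72 h. Model 3: 3 h infection, compound added afterwards only. DMSO control; three experiments.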

Hepatitis C virus [5] = assay: Antiviral activity against HCV Jc1/JFH infected in human Huh7.5 cells assessed as downregulation of NS5B gene expression after 48 hrs by RT-PCR method; assay type: functional, organism-based; conditions: Hepacivirus hominis
Summary of the method: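 Huh-7.5 cells infected with HCV (MOI 0.1) for 4 h, washed, then cultured with compound for 48 h. Total RNA isolated; 1 µg reverse-transcribed with an NS5B-specific reverse primer, then PCR for NS5B. Band densitometry expressed as % of untreated infected control.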

[6] = Effect on actin levels in human Huh7.5 cells at 6.25 to 100 uM under reducing condition after 48 hrs by Western blot method; assay type: ADME, cell-based
Summary of the method: (§4)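 Huh-7.5 cells infected with HCV (MOI 0.1), washed after 1–6 h, then treated with inhibitor. Lysed in RIPA buffer with protease inhibitors after 48 h (methods; legend gives 72 h p.i.). 20 µg protein run on reducing SDS-PAGE; Western blot probed with anti-E1 mAb (1:2000) and anti-actin (1:1000).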

[7] = Selectivity index, ratio of CC50 for Huh7.5 cells to IC50 for HCV Jc1/JFH; assay type: toxicity; conditions: human, read-out: Ratio CC50/IC50; summary of the method: as §1
[8] = Cytotoxicity against human Huh7-J20 cells assessed as decrease in cell viability at 1.56 to 75 uM after 72 hrs by MTT assay; assay type: cell-based
Summary of the method: (§5)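 Uninfected Huh7-J17, Huh7-J20 or Huh-7.5 cells incubated with compound, then viability read by MTT. Time stated as 72 h for Huh7-J20 and Huh7-J17, and 48 h for Huh-7.5. Results expressed relative to DMSO-treated cells (100%); CC50 from the dose-response curve.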

[9] = Cytotoxicity against SK6 cells assessed as reduction in cell viability after 2 days by MTS method; assay type: cell-based, Sus scrofa; conditions: pig; for Activity: 48 h; for CC50 at 48 h: SK6 cells
Summary of the method: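 SK6 viability by MTS (CellTiter 96 AQueous) assay; CC50 is the concentration reducing viability by 50%, taken from the dose-response curve.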

Hepatitis C virus [10] = assay: Antiviral activity against HCV infected in human Huh7-J17 cells assessed as inhibition of viral RNA replication at 75 uM after 72 hrs by bright-glo luciferase reporter assay relative to control; assay type: functional, Hepacivirus hominis
Summary of the method: (§6)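 Huh7-J17 replicon cells seeded in 96-well plates together with compound, DMSO or sofosbuvir and incubated 72 h. Cells lysed and luciferase read with Bright-Glo. Values expressed as % of DMSO-treated cells; IC50 from dose-response fit; three experiments.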

Hepatitis C virus [11] = assay: Antiviral activity against HCV Jc1/JFH infected in human Huh7.5 cells assessed as reduction of pseudo-plaque formation at 80 uM after 72 hrs by immunoperoxidase monolayer assay relative to control; assay type: functional, Hepacivirus hominis; parameters: scale not given: the % may be the effect or the level left
Summary of the method: (§7)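 Huh-7.5 cells seeded at 1.5 × 10^4 per well, infected next day with Jc1/JFH HCVcc (genotype 2a) at MOI 0.1 for 3 h. Virus removed, medium with compound added; 72 h later cells fixed in cold methanol, permeabilized (0.5% Triton X-100), stained with anti-core antibody (1:300), HRP secondary. Pseudo-plaques counted by microscopy against untreated infected control; IC50 at 50% plaque reduction; three independent experiments.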

[12] = Cytotoxicity against human Huh7-J17 cells assessed as decrease in cell viability after 72 hrs by MTT assay; assay type: cell-based; summary of the method: as §5
Hepatitis C virus [13] = assay: Antiviral activity against HCV genotype 2a JFH1 infected in human Huh7-J20 cells assessed as inhibition of viral RNA replication at 1.56 to 75 uM after 72 hrs by SEAP reporter assay; assay type: functional, organism-based; conditions: Hepacivirus hominis, JFH-1; summary of the method: as §3
[14] = test system: Classical swine fever virus; assay: Antiviral activity against CSFV infected in SK6 cells assessed as reduction of pseudo-plaque formation at 9 uM after 2 days by immunoperoxidase monolayer assay relative to control; assay type: functional; parameters: scale not given: the % may be the effect or the level left
Hepatitis C virus [15] = assay: as §2, with “of complete” for “of”, “life cycle” for “entry”, “subsequent addition of fresh medium with” for “subsequent”, “compound” for “compound washout”; assay type: functional, organism-based; conditions: Hepacivirus hominis, JFH-1; summary of the method: as §3
Hepatitis C virus [16] = assay: Antiviral activity against HCV infected in human Huh7-J17 cells assessed as inhibition of viral RNA replication after 72 hrs by bright-glo luciferase reporter assay; assay type: functional, organism-based, Hepacivirus hominis; summary of the method: as §6
[17] = test system: Classical swine fever virus; assay: Inhibition of CSFV glycosyltransferase in SK6 cells assessed as downregulation of viral E2 levels under non-reducing condition after 48 hrs by Western blot method; assay type: cell-based
Hepatitis C virus [18] = assay: Antiviral activity against HCV Jc1/JFH infected in human Huh7.5 cells assessed as reduction of pseudo-plaque formation after 72 hrs by immunoperoxidase monolayer assay; assay type: functional, organism-based; conditions: for Activity: Hepacivirus hominis; for IC50: Huh7.5, 72 h; summary of the method: as §7
[19] = test system: Classical swine fever virus; assay: Antiviral activity against CSFV infected in SK6 cells assessed as reduction of pseudo-plaque formation after 2 days by immunoperoxidase monolayer assay; assay type: functional, organism-based; conditions: 48 h
Hepatitis C virus [20] = assay: Antiviral activity against HCV genotype 2a JFH1 infected in human Huh7-J20 cells assessed as inhibition of viral assembly at 1.56 to 75 uM after 72 hrs by SEAP reporter assay; assay type: functional, organism-based; conditions: Hepacivirus hominis, JFH-1; summary of the method: as §3
[21] = Effect on actin levels in SK6 cells at 3.75 to 30 uM under non-reducing condition after 48 hrs by Western blot method; assay type: ADME, cell-based, Sus scrofa; conditions: pig
[22] = Effect on actin levels in human Huh7.5 cells at 3.12 to 75 uM under reducing condition after 48 hrs by Western blot method; assay type: ADME, cell-based; summary of the method: as §4

SMILES | CC50 at 72 h [1] | selectivity ratio [2] | selectivity ratio [7] | Activity [9] | CC50 at 48 h [9] | IC50 (Hepatitis C virus [18]) | IC50 [19] | further results
CC(=O)OC[C@H]1O[C@@H](Sc2ccc(NC(=O)[C@H]3O[C@@H](n4ccc(=O)[nH]c4=O)[C@H](O[Si](C)(C)C(C)(C)C)[C@@H]3O[Si](C)(C)C(C)(C)C)cn2)[C@H](OC(C)=O)[C@@H](OC(C)=O)[C@@H]1OC(C)=O | 135 µM | 28.7 | 19.3 | Dose-dependent effect | 86 µM | 7 µM | 3 µM | Activity [3]: Non-Toxic; inhibition (Hepatitis C virus [4]): inactive; Activity (Hepatitis C virus [5]): Dose-dependent effect; Activity [6]: Non-Toxic; Activity [8]: Non-Toxic; inhibition at 75 µM (Hepatitis C virus [10]): 90%; Activity (Hepatitis C virus [11]): >90%; CC50 at 72 h [12]: 185 µM; inhibition (Hepatitis C virus [13]): Active; Activity [14]: >90%; inhibition (Hepatitis C virus [15]): Active; IC50 (Hepatitis C virus [16]): 4 µM; inhibition [17]: Dose-dependent effect; Activity (Hepatitis C virus [18]): Dose-dependent effect; inhibition (Hepatitis C virus [20]): Active
CC(=O)OC[C@H]1O[C@@H](Sc2ccc(NC(=O)[C@H]3O[C@@H](n4ccc(=O)[nH]c4=O)[C@H](O)[C@@H]3O)cn2)[C@H](OC(C)=O)[C@@H](OC(C)=O)[C@@H]1OC(C)=O | 402 µM | 1.1 | 1.1 | Dose-dependent effect | 350 µM | 373 µM | 320 µM | –
CC(=O)OC[C@H]1O[C@@H](Sc2ccc(NC(=O)CCC(=O)OC[C@H]3O[C@@H](n4ccc(=O)[nH]c4=O)[C@@H]4OC(C)(C)O[C@@H]43)cn2)[C@H](OC(C)=O)[C@@H](OC(C)=O)[C@@H]1OC(C)=O | 328 µM | 2 | 1.4 | Dose-dependent effect | 207 µM | 231 µM | 103 µM | –
O=C(Nc1ccc(S[C@@H]2O[C@H](CO)[C@@H](O)[C@H](O)[C@H]2O)nc1)[C@H]1O[C@@H](n2ccc(=O)[nH]c2=O)[C@H](O)[C@@H]1O | 420 µM | 1 | 1.05 | Dose-dependent effect | 380 µM | 402 µM | 370 µM | –
CC(=O)OC[C@H]1O[C@@H](Sc2ccc(NC(=O)[C@H]3O[C@@H](n4ccc(=O)[nH]c4=O)[C@@H]4OC(C)(C)O[C@@H]43)cn2)[C@H](OC(C)=O)[C@@H](OC(C)=O)[C@@H]1OC(C)=O | 271 µM | > 1.2 | 1.1 | Dose-dependent effect | > 380 µM | 244 µM | > 325 µM | –
CC(=O)OC[C@H]1O[C@@H](Sc2ccc(NC(=O)CCC(=O)OC[C@H]3O[C@@H](n4ccc(=O)[nH]c4=O)[C@@H]4OC(C)(C)O[C@@H]43)cn2)[C@H](OC(C)=O)[C@@H](OC(C)=O)[C@H]1OC(C)=O | 340 µM | 4 | 1.6 | Dose-dependent effect | 194 µM | 213 µM | 49 µM | –
CC(=O)OC[C@H]1O[C@@H](Sc2ccc(NC(=O)CCC(=O)OC[C@H]3O[C@@H](n4ccc(=O)n(C(=O)c5ccccc5)c4=O)[C@H](O[Si](C)(C)C(C)(C)C)[C@@H]3O[Si](C)(C)C(C)(C)C)cn2)[C@H](OC(C)=O)[C@@H](OC(C)=O)[C@@H]1OC(C)=O | 71 µM | 3.5 | 1.6 | Dose-dependent effect | 45 µM | 45 µM | 13 µM | –
CC(C)(C)[Si](C)(C)OC[C@H]1O[C@@H](Sc2ccc(NC(=O)[C@H]3O[C@@H](n4ccc(=O)[nH]c4=O)[C@H](O[Si](C)(C)C(C)(C)C)[C@@H]3O[Si](C)(C)C(C)(C)C)cn2)[C@H](OC(=O)c2ccccc2)[C@@H](OC(=O)c2ccccc2)[C@@H]1OC(=O)c1ccccc1 | > 270 µM | 1.9 | > 1.1 | Dose-dependent effect | 186 µM | > 236 µM | 97 µM | –
CC(C)OC(=O)[C@H](C)N[P@](=O)(OC[C@H]1O[C@@H](n2ccc(=O)[nH]c2=O)[C@](C)(F)[C@@H]1O)Oc1ccccc1 [SOFOSBUVIR] | 31 µM | – | 119 | – | – | 0.26 µM | – | CC50 at 72 h [12]: 23.5 µM; IC50 (Hepatitis C virus [16]): 0.028 µM
CC(=O)OC[C@H]1O[C@@H](Sc2ccc(NC(=O)[C@H]3O[C@@H](n4ccc(=O)[nH]c4=O)[C@@H]4OC(C)(C)O[C@@H]43)cn2)[C@H](OC(C)=O)[C@@H](OC(C)=O)[C@H]1OC(C)=O | 312 µM | > 1.2 | 1.2 | Dose-dependent effect | > 353 µM | 271 µM | > 299 µM | –
CC(=O)OC[C@H]1O[C@@H](Sc2ccc(NC(=O)[C@H]3O[C@@H](n4ccc(=O)[nH]c4=O)[C@H](O[Si](C)(C)C(C)(C)C)[C@@H]3O[Si](C)(C)C(C)(C)C)cn2)[C@H](OC(C)=O)[C@@H](OC(C)=O)[C@H]1OC(C)=O | 173 µM | 25.2 | 24.7 | Dose-dependent effect | 151 µM | 7 µM | 6 µM | inhibition (Hepatitis C virus [4]): inactive; Activity (Hepatitis C virus [5]): Dose-dependent effect; Activity [8]: Non-Toxic; inhibition at 75 µM (Hepatitis C virus [10]): 90%; Activity [21]: Non-Toxic; CC50 at 72 h [12]: 245 µM; inhibition (Hepatitis C virus [13]): Active; inhibition (Hepatitis C virus [15]): Active; IC50 (Hepatitis C virus [16]): 3.74 µM; Activity [22]: Non-Toxic; inhibition [17]: Dose-dependent effect; Activity (Hepatitis C virus [18]): Dose-dependent effect; inhibition (Hepatitis C virus [20]): Active
